Rows were chosen to be rich in hits. Some 3.1% of all compounds tested hit in one or more screens of this group.
OX1R antag-1 – antagonists of human orexin 1 receptor (OX1R); O43613; OX1R-expressing cells, FRET antagonist read-out; inhibition, % at 6.6 µM; hit rate 1.8% among 330,000; AID 485270; in the data active means inhibition mostly above about 38%, no sharp cut-off; inactive means mostly below about 40%;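 further: 0% = agonist challenge alone and 100% = reference antagonist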
Target sequence (O43613 whole entry, looked up): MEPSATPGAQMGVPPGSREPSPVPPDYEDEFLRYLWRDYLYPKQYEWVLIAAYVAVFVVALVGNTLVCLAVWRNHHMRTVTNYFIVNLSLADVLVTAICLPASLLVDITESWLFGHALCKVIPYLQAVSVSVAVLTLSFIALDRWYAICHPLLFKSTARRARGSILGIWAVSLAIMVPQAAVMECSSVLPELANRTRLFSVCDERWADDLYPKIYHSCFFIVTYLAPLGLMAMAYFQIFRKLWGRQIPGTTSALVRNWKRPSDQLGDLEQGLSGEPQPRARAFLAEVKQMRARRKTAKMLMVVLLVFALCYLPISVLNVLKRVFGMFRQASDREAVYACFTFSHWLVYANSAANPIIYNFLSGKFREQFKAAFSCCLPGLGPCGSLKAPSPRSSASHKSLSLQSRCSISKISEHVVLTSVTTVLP
GPR7 antagonist – blocks human GPR7 receptor signaling; P48145; GPR7-expressing cells, fluorescence antagonist assay; inhibition, % at 4.4 µM; hit rate 1.1% among 290,000; AID 1861; in the data active means inhibition above about 16%, passing the limit was not always enough;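 further: cells stimulated with the agonist NPW; 0% = agonist with vehicle and 100% = vehicle without agonist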
OX1R antag-2 – antagonists of human orexin 1 receptor; O43613; CHO/OX1R cells, Fluo-8 calcium fluorescence, orexin A; inhibition, % at 5 µM; hit rate 0.43% among 330,000;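 active means inhibition above its plate's threshold, mean inhibition of all tested compounds on the plate plus 3 SD, cut at about 37% in these data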;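 further: 0% = orexin A challenge wells and 100% = SB-334867-A antagonist wells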
CHO parental Ca – counter-screen: ATP calcium response change in parental CHO cells | parental CHO-K1, ATP-induced calcium, Fluo-8 fluorescence | inhibition, % at 5.6 µM | hit rate 0.63% among 330,000 | AID 463079;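 active means inhibition above that plate's mean sample inhibition plus 3 SD, cut at about 26% in these data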;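 further: 0% = ATP-challenged DMSO wells and 100% = DMSO wells without ATP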
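test system = CHO parental line | reagent = ATP stimulus | measured by = intracellular calcium via Fluo-8 no-wash fluorescent dye | control set = ATP and no-ATP DMSO wells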
GalR3 antagonist – antagonists of human GalR3. O60755. HEK293 GalR3-CNG cAMP membrane potential fluorescence; galR3 body fused to GalR1 C-terminus. inhibition, % at 3 µM. hit rate 0.44% among 360,000;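 active means inhibition above the screen-wide average plus 3 SD, cut at about 13% in these data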;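 further: forskolin and galanin both at EC90 stimulate the cells; cAMP rise reported by CNG channel membrane potential dye signal; 0% = forskolin plus galanin with DMSO and 100% = forskolin alone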
GPR7 antag conf – confirmation of human GPR7 antagonists; shares compounds with GPR7 antagonist; GPR7-expressing cells, calcium fluorescence antagonist mode; inhibition, % at 4.4 µM; hit rate 52% among 2,400; in the data active means inhibition above about 24%;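 further: stimulated with the GPR7 agonist NPW; 0% = agonist plus vehicle and 100% = vehicle alone without agonist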
MCHR1 antag – MCHR1 (human) antagonism in GPR7 counter-screen. hit rate 62% among 2,400. inhibition, % at 4.4 µM. shares compounds with GPR7 antagonist. MCHR1-expressing cells, fluorescence antagonist assay; in the data active means inhibition above about 22%;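 further: 0% = vehicle with agonist and 100% = vehicle without agonist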
Starred values were filed as active, the others as inactive; x = no result given.

SMILES	OX1R antag-1	GPR7 antagonist	OX1R antag-2	CHO parental Ca	GalR3 antagonist	GPR7 antag conf	MCHR1 antag
CCCc1nnc(SCC(=O)NC2CCCCC2)n1CCOC	3	6	3	0	-8	x	x
C=CCn1c(COc2cccc(C)c2)nnc1SCC(=O)c1c(N)n(C)c(=O)n(C)c1=O	x	x	x	x	9	x	x
CN(c1ccccc1)P(=O)(N(C)c1ccccc1)N(C)c1ccccc1	28	28*	22	1	-14	34*	37*
COc1ccccc1-c1cc(-c2ccc(O)cc2)nc(N)c1C#N	10	37*	-24	2	-10	11	17
COc1ccccc1N1CCN(C(=O)/C=C/c2cccc([N+](=O)[O-])c2)CC1	3	32*	-13	-16	-6	16	33*
CC(NC(=O)Cn1c(NCCO)nc2ccccc21)C1CC2CCC1C2 (stereo unspecified)	12	33*	-12	-19	-6	27*	21
COC(=O)Cc1ccc(NC(=S)N2CCN(C)CC2)cc1	13	34*	0	-12	4	-6	13
C=CCN1C(=O)/C(=C/c2ccc(OCC(=O)O)cc2)S/C1=N/c1nccs1	14	-13	-12	-16	-6	x	x
O=C(c1ccccc1)c1ccc(Sc2ccc([N+](=O)[O-])cc2)cc1	21	22*	2	6	0	22	53*
CCc1ccc(-c2cc(C)no2)cc1S(=O)(=O)NC(C)Cc1ccco1 (stereo unspecified)	32	9	-23	-14	-3	x	x
CC(C)(C)c1ccc(CSc2nc(N)cc(=O)[nH]2)cc1	-6	-25	-9	15	x	x	x
CCCCNc1c(-c2ccc(SC(C)CC)cc2)nc2cnccn12 (stereo unspecified)	26	x	38	29	x	x	x
Cc1ccc2oc(=O)n(CC(=O)c3ccc(F)cc3)c2c1	-1	25*	-17	-4	1	-1	12
FC(F)(F)c1ccc(Cl)c(CN2CCN(c3ncc(Cc4ccccc4)cn3)CC2)c1	x	x	x	x	-5	x	x
COc1ccc(CN(C)C(=O)c2[nH]c(C)c(C(C)=O)c2C)c(OC)c1OC	16	21*	1	1	-8	-8	11
CC1CN(C(=O)CCC(=O)NCc2ccc(F)cc2)c2ccccc2S1 (stereo unspecified)	4	28*	-35	-11	x	-5	11
O=C(NC1CCCCC1)C(c1cccs1)N(Cc1cccs1)C(=O)c1cccs1 (stereo unspecified)	31	32*	-3	-13	-9	31*	42*
CNC(=O)COC(=O)c1ccc2c(c1)NC(=O)C1CCCN21 (stereo unspecified)	26	-5	-14	-3	x	x	x
CC(C)C(=O)Nc1ccc(NC(=O)CCc2ccccc2)cn1	1	23*	-5	-2	1	5	2
CCC(=O)N1CCN(c2ccccc2NC(=O)COc2ccc(C(C)C)cc2)CC1	33	27*	-12	-18	-6	18	21
Cc1nc(C)c(-c2ccc(SCC(=O)Nc3cccc(Cl)c3)nn2)s1	39	33*	-11	-1	0	48*	67*
Cc1ccc(OCC(=O)Nc2ccc3c(c2)C(=O)NC3=O)c(C)c1	37	20	-5	-12	-4	x	x
C=CCn1c(SC(C)C(=O)NCc2ccc3c(c2)OCO3)nnc1C1CCCCC1 (stereo unspecified)	6	26*	-23	-17	-8	32*	29*
COc1cc(/C=C2/NC(=O)N(Cc3ccccc3F)C2=O)ccc1Oc1ccc([N+](=O)[O-])cn1	15	-2	-13	-8	-4	x	x
Cc1nonc1OCCNCCNc1ccc([N+](=O)[O-])cc1Cl	34	25*	-19	-5	-2	12	11
SMILES	OX1R antag-1	GPR7 antagonist	OX1R antag-2	CHO parental Ca	GalR3 antagonist	GPR7 antag conf	MCHR1 antag
COc1cccc(CNC(=O)CN2C(=O)COc3ccc(S(=O)(=O)N4CCOCC4)cc32)c1	23	32*	-13	-10	-7	-9	3
C[C@H]1CN(c2ccc(N3CCNC[C@@H]3C)cc2C#N)CCN1Cc1ccccc1	x	x	x	x	-1	x	x
Cc1coc2cc3oc(=O)c(CCC(=O)NCCCN4CCOCC4)c(C)c3cc12	5	43*	-14	-11	-2	-9	-4
O=C(NCC(O)CO)c1ccc2[nH]c3ccccc3c2c1 (stereo unspecified)	27	26*	11	3	-1	0	15
COc1ccc(C2=NS(=O)(=O)N(C)C(C(=O)NC(C)c3ccccc3)=C2)cc1OC (stereo unspecified)	20	0	-12	-22	6	x	x
CC1(c2ccc(OC(F)F)cc2)NC(=O)N(CC(=O)Nc2ccc(F)cc2)C1=O (stereo unspecified)	10	43*	23	15	-10	54*	48*
N#Cc1ccc(S(=O)(=O)NCC2CCN(C(=O)C(=O)c3cc4ccccc4o3)CC2)cc1	x	x	x	x	-5	x	x
O=C(Cn1nc(C(=O)O)c2ccccc2c1=O)Nc1ccc(Br)cc1	30	-14	20	-7	-5	x	x
CCOC(=O)Nc1cc(=O)c2ccccc2o1	3	21*	0	-4	-6	3	19
CCc1ccc(NC(=O)CSc2nc(O)cc(=O)n2C2CCCC2)cc1	17	-17	0	-13	-8	x	x
Cc1cc(NC2CCCCC2)nc(NCc2ccccc2)n1	19	24*	-6	36*	-6	51*	81*
O=C(N/N=C/c1ccncc1)c1ccccc1OCc1ccc(Br)cc1	18	31*	-21	-28	-12	25*	43*
Cc1cccn2c(CNC3CCCc4ccccc43)c(C(=O)N3CCCCC3)nc12 (stereo unspecified)	27	34*	-41	-24	-8	17	17
CN(c1ccc(C(=O)NCc2ccncc2)cc1)S(=O)(=O)c1ccc(Cl)cc1	45	-3	-22	-11	-3	x	x
CC1CCCC(NC(=S)Nc2ccc(SC(F)F)cc2)C1C (stereo unspecified)	35	45*	60*	48*	-4	32*	54*
CC(C)OC(=O)Nc1ccc2c(c1)N(C(=O)N1CCN(C)CC1)c1ccccc1CC2	1	12	-20	-23	-5	x	x
COc1cc(C)ccc1Oc1ncnc(N)c1[N+](=O)[O-]	14	51*	-11	3	-8	-6	-6
Cc1ccc(C(=O)NC(=S)N2CCCCCC2)cc1	3	x	-5	-12	1	x	x
CCCCNC(=O)N(c1c(N)n(Cc2ccccc2)c(=O)[nH]c1=O)C1CCCC1	28	-4	-7	-14	-3	x	x
CCCC(=O)Nc1nc2ccc3nc(C)sc3c2s1	31	-14	-12	4	-2	x	x
